Inconclusive results are not listed.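 How the source made its calls, unless noted: active means cell viability at or below a set limit in both duplicate runs, the limit being the all-compound median minus 4 SD (cut at about 23% in these data, passing the limit was not always enough); inconclusive means no clear call, values can overlap the other calls; inactive means the rest.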
How the values were obtained:
[1] = S. cerevisiae growth inhibition in permissive medium (OD615), pilot counter-assay for S. cerevisiae lifespan shortening project, permissive growth control (AID 705;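 active means growth inhibition above 25% in both replicates, a cutoff set 3 SD above the mean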); conditions: OD615, 24 h, at 10 µM, stronger effect = higher value
How it was run: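 assay system = Saccharomyces cerevisiae strain carrying genetically modified DeaD replicative-lifespan system | medium = SC raffinose/galactose permissive medium | dosing = 10 µM single dose, 0.25% DMSO | schedule = 24 h compound exposure at 30 °C after 4 h pre-growth | measured by = OD at 615 nm | read-out basis = growth inhibition from lowered OD615 after 24 h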

[2] = S. cerevisiae growth inhibition in restrictive medium, OD615, pilot screen, restrictive growth control, yeast lifespan reduction project (AID 706;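 active means growth inhibition above a set limit, 3 SD over mean compound inhibition, in both replicates, cut at about 43% in these data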;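 further: modified DeaD lifespan yeast strain shifted to restrictive glucose medium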); conditions: OD615, 48 h, at 10 µM, stronger effect = higher value
How it was run: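 Buffer or medium: CSMM-D glucose medium. Material: genetically modified Saccharomyces cerevisiae, DeaD replicative lifespan assay strain. Times: 48 h compound exposure at 30 °C. Measured by: optical density at 615 nm.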

[3] = doxorubicin toxicity protection in MRP-1 cells – H69AR cells, CellTiter-Glo, duplicate, MRP-1 activator project, pilot screen (AID 807;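 active means viability increase at or above a cutoff of the median across tested compounds plus 3 SD, cut at about 8.5% in these data, passing the limit was not always enough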;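 further: compound pretreatment 18-22 h then 72 h combined with doxorubicin; 0% = doxorubicin alone and 100% = vehicle without doxorubicin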); conditions: H69AR viability with doxorubicin, CellTiter-Glo luminescence; at 10 µM; stronger effect = higher value
[4] = viability of HCT116 without oncogenic beta-catenin – human colon tumor cells, pilot screen (AID 823); conditions: HCT116 beta-catenin knockout viability, CellTiter-Glo, 60 h; at 10 µM; stronger effect = lower value;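 further: 0% = wells killed by 20 µM Hyamine and 100% = untreated DMSO cell wells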
[5] = viability of PTEN-null HCT116 cells – cell-based, HCT116 clonal line, CellTiter-Glo, pilot screen (AID 824;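 active means viability at or below 27.92% in each of two runs, the all-compound median minus 4 SD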;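 further: 0% = 20 µM Hyamine control and 100% = vehicle cell control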); conditions: HCT116 PTEN-deleted viability, 60 h, at 10 µM, stronger effect = lower value
[6] = RAM pathway blockade in budding yeast – dse1pr::URA3 reporter, 5-FOA selection, pilot screen (AID 869;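 active means inhibition over a set limit, the all-compound mean plus 3 SD, in both replicate runs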;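 further: 0% = DMSO wells with no growth and 100% = 10 µM 1-NA-PP1 with full growth; RAM network block rescues cells from 5-FOA so hits raise OD615 growth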); conditions: S. cerevisiae dse1pr::URA3 5-FOA growth, OD615, 2 d; at 10 µM; stronger effect = higher value; strain carries analog-sensitive mutant Cbk1 kinase
[7] = RAM signaling pathway blockade in yeast – S. cerevisiae, Pdr1DBD-CYC8 efflux-inhibited sensitized strain, primary screen (AID 1298;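 active means RAM network inhibition above 8.4% in each of two replicates, 3 SD over the compound average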;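 further: 0% = DMSO untreated cells without growth and 100% = 10 µM 1-NA-PP1 full growth; higher means more yeast growth rescued from 5-FOA killing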); conditions: S. cerevisiae cbk1-as DSE1-URA3 strain, 5-FOA growth OD615, 2 d; at 50 µM; stronger effect = higher value

COC(=O)CSc1nc2ccccc2o1
inactive: growth inhibition [1] -7.46% | growth inhibition [2] -18.7% | viability increase [3] -1.43% | viability [4] 97.8% | viability [5] 96.3% | inhibition [6] 1.3% | RAM network inhibition [7] 1.45%

c1ccc(N(c2ccccc2)c2nc(N3CCOCC3)nc(N3CCOCC3)n2)cc1
inactive: growth inhibition [1] 4.5% | growth inhibition [2] -1.27% | viability increase [3] -3.09% | viability [4] 92.2% | viability [5] 89.9% | inhibition [6] 4.5% | RAM network inhibition [7] 3.75%

COc1ccc(Cl)cc1NC(=O)C1CCCO1 (stereo not drawn)
inactive: growth inhibition [1] 0.985% | growth inhibition [2] -9.53% | viability increase [3] -2.12% | viability [4] 98.9% | viability [5] 94.7% | inhibition [6] 1.42% | RAM network inhibition [7] 2.75%

COc1ccc(C2N3CC4(C)CN2CC(C)(C3)C4O)cc1 (stereo not drawn)
inactive: growth inhibition [1] -17.7% | growth inhibition [2] -6.65% | viability increase [3] 0.42% | viability [4] 106% | viability [5] 97.2% | inhibition [6] 1.22% | RAM network inhibition [7] -0.16%

COc1ccc(-c2nnc3ccc(SCC(=O)N4CCCC4)nn23)cc1
inactive: growth inhibition [1] 3.94% | growth inhibition [2] 1.08% | viability increase [3] -4.23% | viability [4] 101% | viability [5] 99.5% | inhibition [6] 1.44% | RAM network inhibition [7] 0.16%

CCOC(=O)C1=C(C)NC(=O)NC1c1ccc(N(C)C)cc1 (stereo not drawn)
inactive: growth inhibition [1] -12.3% | growth inhibition [2] -5.65% | viability increase [3] -2.7% | viability [4] 96.9% | viability [5] 92.9% | inhibition [6] 2.35% | RAM network inhibition [7] 5.85%

COC(=O)c1ccc(CSc2nc3c(c(=O)n2-c2ccc(F)cc2)SCC3)o1
inactive: growth inhibition [1] -7.83% | growth inhibition [2] -16.6% | viability increase [3] -3.02% | viability [4] 83.7% | viability [5] 81.3% | inhibition [6] 1.3% | RAM network inhibition [7] 1.52%

O=C(CSc1ncn[nH]1)Nc1nnc(-c2ccccc2)s1
inactive: growth inhibition [1] 6.24% | growth inhibition [2] 11.1% | viability increase [3] 4.9% | viability [4] 94.3% | viability [5] 93.7% | inhibition [6] -0.75% | RAM network inhibition [7] 0.61%

CCN(CC)CC(O)COc1ccccc1C(=O)CCc1ccccc1 (stereo not drawn)
inactive: growth inhibition [1] -17.4% | growth inhibition [2] -14.3% | viability increase [3] -4.88% | viability [4] 73% | viability [5] 80.5% | inhibition [6] 0.58% | RAM network inhibition [7] 4.17%

CC(=O)Nc1nnc(SCC(=O)NC(C)(C)C)s1
inactive: growth inhibition [1] -6.89% | growth inhibition [2] 1.67% | viability increase [3] -0.33% | viability [4] 94.8% | viability [5] 98.8% | inhibition [6] 1.88% | RAM network inhibition [7] 0.36%

O=C(c1ccc(N2CCCCS2(=O)=O)cc1)N1CCN(c2ccc(N3CCOCC3)nn2)CC1
inactive: growth inhibition [1] 3.18% | growth inhibition [2] 14.7% | viability increase [3] -0.03% | viability [4] 105% | viability [5] 106% | inhibition [6] 0.09% | RAM network inhibition [7] 1.25%

Cc1ccc(O)c(C2=NOC(O)(C(F)(F)C(F)F)C2)c1 (stereo not drawn)
inactive: growth inhibition [1] -0.995% | growth inhibition [2] 9.35% | viability increase [3] -5.27% | viability [4] 93.4% | viability [5] 92.9% | inhibition [6] 0.72% | RAM network inhibition [7] 5.23%

Cc1ccn2cc(CCNC(=O)c3ccc(Br)o3)nc2c1
inactive: growth inhibition [1] -10.6% | growth inhibition [2] -12.7% | viability increase [3] -0.26% | viability [4] 93.8% | viability [5] 95.4% | inhibition [6] 3.01% | RAM network inhibition [7] 4.83%

CC(=O)c1ccc(-n2nncc2C(C)(C)C)cc1
inactive: growth inhibition [1] -3.02% | growth inhibition [2] -2.67% | viability increase [3] -0.85% | viability [4] 98.6% | viability [5] 99.5% | inhibition [6] 1.47% | RAM network inhibition [7] 0.78%

Cn1c(C(=O)Nc2ccc3c(c2)OCCO3)cc2c(=O)n(C)c3ccccc3c21
inactive: growth inhibition [1] -14.2% | growth inhibition [2] -2.83% | viability increase [3] -7.31% | viability [4] 72.5% | viability [5] 64.3% | inhibition [6] 1.94% | RAM network inhibition [7] 4.95%

[O-]/[N+](=C\c1ccncc1)c1ccc(Br)cc1
inactive: growth inhibition [1] -15% | growth inhibition [2] -19.9% | viability increase [3] -4.14% | viability [4] 83.7% | viability [5] 87.9% | inhibition [6] 2.81% | RAM network inhibition [7] 6.02%

CCOC(=O)C1CCCN(C(=O)c2ccc(CS(=O)(=O)c3ccc(C)cc3)o2)C1 (stereo not drawn)
inactive: growth inhibition [1] -0.315% | growth inhibition [2] -6.29% | viability increase [3] -2.78% | viability [4] 110% | viability [5] 101% | inhibition [6] 1.16% | RAM network inhibition [7] 3.23%

COCc1cc(=O)n2c(-c3ccc(C)cc3)n[nH]c2n1
inactive: growth inhibition [1] -9.25% | growth inhibition [2] 6.96% | viability increase [3] -0.72% | viability [4] 95.8% | viability [5] 92.1% | inhibition [6] 2.2% | RAM network inhibition [7] 1.28%

CCCCS(=O)CC(COc1ccc(Cl)cc1)OC(=O)c1ccccc1 (stereo not drawn)
inactive: growth inhibition [1] -11.8% | growth inhibition [2] -9.18% | viability increase [3] 3.23% | viability [4] 76.1% | viability [5] 86.2% | inhibition [6] 0.42% | RAM network inhibition [7] 5.86%

N#Cc1cccc(NC(=O)CC2CCCCC2)c1
inactive: growth inhibition [1] -1.48% | growth inhibition [2] 11.6% | viability increase [3] -0.95% | viability [4] 95% | viability [5] 86.8% | inhibition [6] 0.645% | RAM network inhibition [7] 2.76%

CC(C)Oc1cc(O)c2c(=O)c(-c3ccc(O)cc3)coc2c1
inactive: growth inhibition [1] -14.2% | growth inhibition [2] -15.1% | viability increase [3] -6.33% | viability [4] 79.8% | viability [5] 64.5% | inhibition [6] 0.605% | RAM network inhibition [7] -3.3%

CCCSCCCNC(=O)Cn1cc2c(n1)CCCCC2
inactive: growth inhibition [1] -3.9% | growth inhibition [2] 5.24% | viability increase [3] -2.42% | viability [4] 94% | viability [5] 93.2% | inhibition [6] -0.37% | RAM network inhibition [7] 3.05%

CC1CCCN(C(C(=O)Nc2ccc3c(c2)OCO3)c2ccccc2)C1 (stereo not drawn)
inactive: growth inhibition [1] -8.14% | growth inhibition [2] 5.27% | viability increase [3] -3.45% | viability [4] 79.6% | viability [5] 79.4% | inhibition [6] 1.85% | RAM network inhibition [7] 1.67%

O=C(c1ccccc1)N1CCN(C2CC(=O)N(CCc3ccccc3)C2=O)CC1 (stereo not drawn)
inactive: growth inhibition [1] -3.21% | growth inhibition [2] 4.64% | viability increase [3] 1.3% | viability [4] 96.8% | viability [5] 100% | inhibition [6] 2.52% | RAM network inhibition [7] 4.98%
